{"source": "ChEMBL document CHEMBL1124112", "about": "“Indoline analogues of idazoxan: potent alpha 2-antagonists and alpha 1-agonists” (J Med Chem, 1988)", "key": {"[1]": {"target": "Adrenergic receptor alpha-2 (Rattus norvegicus) (UniProt P22086+P19328+P22909)", "assay": "Antagonist potency towards alpha-2 adrenergic receptor determined as the dose required to produce a two fold shift of the dose-response curve to UK-14304 on the twitch response of the vas deferens (in vitro);AG- agonist", "type": "functional, tissue-based", "details": "filed as agonist"}, "Rattus norvegicus [2]": {"test_system": "Rattus norvegicus", "assay": "In vivo ED40 is the raising diastolic blood pressure by 40 mm Hg in pithed rats. (postjunctional)", "type": "functional", "details": "Artery", "summary_of_the_method": "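Pithed rats, compound given iv in cumulative doses. ED40 is the dose (μg/kg) raising diastolic blood pressure by 40 mmHg. Separate groups of rats (n = 4-6).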"}, "Rattus norvegicus [3]": {"test_system": "Rattus norvegicus", "assay": "In vivo antagonist dose producing two fold shift of cirazoline in pithed rats. (postjunctional)", "type": "functional", "summary_of_the_method": "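Pithed rats, separate groups (n = 4-6). Cirazoline cumulative dose-response on diastolic blood pressure (postjunctional α1) was recorded with and without antagonist given iv. The antagonist dose (μg/kg, iv) giving a twofold rightward shift of the cirazoline curve was reported as DR2.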"}, "[4]": {"target": "T1, Adrenergic receptor alpha-2 (Rattus norvegicus, UniProt P22086+P19328+P22909)", "T1 sequence (P22086 whole entry)": "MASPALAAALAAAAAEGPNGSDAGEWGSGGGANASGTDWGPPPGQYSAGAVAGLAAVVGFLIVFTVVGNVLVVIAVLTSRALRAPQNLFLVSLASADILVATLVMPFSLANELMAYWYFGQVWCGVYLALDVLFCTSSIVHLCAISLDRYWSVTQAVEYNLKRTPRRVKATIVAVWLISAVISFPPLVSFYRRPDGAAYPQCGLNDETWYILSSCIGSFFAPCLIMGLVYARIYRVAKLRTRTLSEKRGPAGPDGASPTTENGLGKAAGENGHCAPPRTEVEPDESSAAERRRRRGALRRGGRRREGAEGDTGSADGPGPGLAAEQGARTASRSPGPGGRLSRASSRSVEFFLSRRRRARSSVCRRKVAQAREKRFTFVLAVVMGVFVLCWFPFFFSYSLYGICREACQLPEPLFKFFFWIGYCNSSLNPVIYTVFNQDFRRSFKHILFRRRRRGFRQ", "T1 sequence (P19328 whole entry)": "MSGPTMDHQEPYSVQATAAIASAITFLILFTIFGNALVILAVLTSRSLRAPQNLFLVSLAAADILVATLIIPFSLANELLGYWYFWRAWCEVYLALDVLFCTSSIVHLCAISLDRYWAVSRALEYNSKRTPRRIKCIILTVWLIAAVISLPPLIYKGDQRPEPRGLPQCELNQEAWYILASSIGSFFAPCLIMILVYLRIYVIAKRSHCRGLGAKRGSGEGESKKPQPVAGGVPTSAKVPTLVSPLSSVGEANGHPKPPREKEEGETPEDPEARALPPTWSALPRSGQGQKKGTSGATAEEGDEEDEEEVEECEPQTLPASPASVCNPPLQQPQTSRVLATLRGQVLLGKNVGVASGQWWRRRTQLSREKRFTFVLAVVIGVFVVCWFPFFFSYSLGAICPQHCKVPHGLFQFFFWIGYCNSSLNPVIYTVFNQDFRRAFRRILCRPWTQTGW", "T1 sequence (P22909 whole entry)": "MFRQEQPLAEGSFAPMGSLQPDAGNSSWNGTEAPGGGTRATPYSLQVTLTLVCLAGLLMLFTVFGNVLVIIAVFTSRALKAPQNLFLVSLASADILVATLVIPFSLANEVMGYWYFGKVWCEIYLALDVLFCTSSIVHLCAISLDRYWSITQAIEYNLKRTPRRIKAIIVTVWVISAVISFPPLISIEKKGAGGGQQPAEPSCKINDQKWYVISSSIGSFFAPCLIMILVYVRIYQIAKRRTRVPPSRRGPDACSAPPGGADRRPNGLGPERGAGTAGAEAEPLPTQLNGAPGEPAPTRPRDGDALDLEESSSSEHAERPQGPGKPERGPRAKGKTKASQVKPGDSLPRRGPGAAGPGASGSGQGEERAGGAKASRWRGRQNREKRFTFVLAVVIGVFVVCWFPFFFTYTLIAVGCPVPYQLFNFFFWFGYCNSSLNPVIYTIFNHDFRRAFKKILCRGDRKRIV", "assay": "Inhibition of saturable binding of [3H]idazoxan to alpha2-site in rat cerebral cortical membranes.", "type": "cell membranes, Membrane"}, "Rattus norvegicus [5]": {"test_system": "Rattus norvegicus", "assay": "In vivo antagonist dose producing two fold shift of UK-14,304 in pithed rats. (prejunctional)"}, "[6]": {"test_system": "Adrenergic receptor alpha-1 (Rattus norvegicus)", "assay": "[…] towards alpha-1 adrenergic receptor determined as the dose required to produce a two fold shift of the cirazoline on diastolic blood pressure (in vitro)", "details": "Artery"}, "[7]": {"test_system": "Adrenergic receptor alpha-2 (Rattus norvegicus)", "assay": "Agonism at alpha-2 adrenergic receptor, determined as dose required to produce a two fold shift of the cumulative dose-response curve to UK-14304 on the twitch response in rat vas deferens."}}, "data": [{"smiles": "c1ccc(CN2c3ccccc3CC2C2=NCCN2)cc1", "note": "(configuration not stated)", "values": [{"measurement": "Prejunctional antagonist potency", "setting": "[1]", "value": "Agonist"}, {"measurement": "ED40", "setting": "Rattus norvegicus [2]", "value": 0.308, "unit": "mg/kg"}, {"measurement": "DR2", "setting": "Rattus norvegicus [3]", "value": 0.0543, "unit": "mg/kg"}, {"measurement": "Ki", "setting": "[4]", "value": 1.87, "unit": "nM"}, {"measurement": "DR2", "setting": "Rattus norvegicus [5]", "value": 0.0087, "unit": "mg/kg"}, {"measurement": "Postjunctional antagonist potency", "setting": "[6]", "value": 120}, {"measurement": "Prejunctional agonist potency", "setting": "[7]", "value": 0.02}]}]}
